According to ChEMBL document CHEMBL2093137, “WHO-TDR NTD Screening”:
Values after ≈ are worked out from the molar mass of the structure shown.

Tests used:
Leishmania infantum = assay: WHO-TDR: Leishmaniasis; type: functional, organism-based, Mus musculus; settings: Macrophage
Procedure, shortened: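 Intracellular amastigotes of Leishmania infantum MHOM/MA(BE)/67, hosted in murine peritoneal macrophages, were exposed to compounds from a 10,000-member diverse library supplied by Life Chemicals. The library had been filtered for drug-likeness and reactive groups. The reported IC50 expresses antiparasitic potency.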

[1] = WHO-TDR: Cytotoxicity; type: toxicity, cell-based; settings: human, MRC5 cells
Plasmodium falciparum K1 = assay: WHO-TDR: Malaria; type: functional, organism-based, Homo sapiens; settings: Erythrocyte
Procedure, shortened: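 Previously published standard procedures, including a reference drug as positive control, were used to screen whole Plasmodium falciparum K1 parasites inside human red blood cells. IC50 is the measure of antiplasmodial potency. The compounds were a 10,000-member diverse Life Chemicals library.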

Trypanosoma cruzi = assay: WHO-TDR: Chagas disease; type: functional, organism-based, Homo sapiens; settings: MRC5
Procedure, shortened: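 Each IC50 reflects antiparasitic potency against intracellular amastigotes of Trypanosoma cruzi Tulahuen CL2 beta-galactosidase strain. These were cultured in MRC-5SV2 human lung fibroblasts and exposed to a 10,000-compound diverse Life Chemicals library screened according to published standard procedures with a reference drug as positive control.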

Schistosoma mansoni = assay: WHO-TDR: Schistosomiasis; type: functional; set-up: concentration or dose not given beside the values
Procedure, shortened: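 A diverse library of 10,000 compounds from Life Chemicals, filtered for drug-likeness and reactive groups, was screened against whole larval and/or adult Schistosoma mansoni worms of the Puerto Rican strain. Previously published standard procedures were followed, with a reference drug as positive control. Activity is given as percent inhibition and as IC50.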

[2] = system: Trypanosoma brucei brucei; assay: WHO-TDR: Human African Trypanosomiasis (HAT); type: functional, organism-based; settings: Squib-427
Procedure, shortened: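 In this whole-organism screen, the target was the bloodstream form of Trypanosoma brucei, strain Squib 427. A diverse set of 10,000 compounds from Life Chemicals, previously filtered for drug-likeness and reactive groups, was assayed by standard published procedures using reference drugs as positive controls. Each value is an IC50 for antiparasitic potency.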

Onchocerca ochengi = assay: WHO-TDR: Onchocerciasis; type: functional; set-up: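 at 12.5 µM on microfilariae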
Procedure, shortened: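 A diverse library of 10,000 compounds from Life Chemicals, filtered for drug-likeness and reactive groups, was screened against whole microfilariae of Onchocerca ochengi or Onchocerca lienalis. These animal pathogens served as stand-ins for the human parasite. Activity is given as percent inhibition and as IC50.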

Brugia malayi = assay: WHO-TDR: Lymphatic Filariasis; type: functional; set-up: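 tested at 10 µM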
Procedure, shortened: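 A diverse library of 10,000 compounds from Life Chemicals was screened against Brugia malayi microfilariae in a whole-organism assay. The library had been filtered for drug-likeness and reactive groups. Activity is given as percent inhibition and as IC50.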

Compound	IC50 (Leishmania infantum) [µg/mL]	IC50 [1] [µg/mL]	IC50 (Plasmodium falciparum K1) [µg/mL]	IC50 (Trypanosoma cruzi) [µg/mL]	% Inhibition (Schistosoma mansoni) [%]	IC50 [2] [µg/mL]	% Inhibition (Onchocerca ochengi) [%]	% Inhibition (Brugia malayi) [%]
COc1cc(C)ccc1S(=O)(=O)NCCCn1nc(-c2ccc(F)cc2)ccc1=O	> 12.9	10 (≈ 23.2 µM)	> 12.9	> 12.9	0	> 12.9	100	0
CC(CC(=O)N1CCC(Cc2ccccc2)CC1)CC1=Nc2ccccc2S(=O)(=O)N1 (configuration not stated)	> 13.2	> 13.2	> 13.2	6.58 (≈ 15 µM)	0	> 13.2	100	0
COc1cccc(C(=O)N(CCCn2ccnc2)c2nc3c(C)c(C)ccc3s2)c1OC	4.73 (≈ 10.5 µM)	3.15 (≈ 6.99 µM)	1.28 (≈ 2.85 µM)	0.648 (≈ 1.44 µM)	0	1.34 (≈ 2.97 µM)	100	0
COc1ccc(-c2ccc(N3CCN(C(=O)c4c(F)cccc4F)CC3)nn2)cc1OC	0.428 (≈ 0.972 µM)	> 13.2	> 13.2	> 13.2	8.3	> 13.2	0	0
CCc1ccc(C(=O)NCCNc2ccc(Nc3cccc(C)n3)nn2)cc1	> 11.3	6.22 (≈ 16.5 µM)	3.3 (≈ 8.76 µM)	> 11.3	0	> 11.3	100	0
CS(=O)(=O)N1CCCCC1C(=O)Nc1nc(-c2nc3ccccc3s2)cs1 (configuration not stated)	> 12.7	> 12.7	> 12.7	> 12.7	0	> 12.7	100	0
O=C(c1cccc(F)c1)N(CCCn1ccnc1)c1nc2ccc(F)cc2s1	> 13	> 13	0.745 (≈ 1.87 µM)	3.32 (≈ 8.33 µM)	0	4.17 (≈ 10.5 µM)	100	0
CC1Cc2ccccc2N1C(=O)Cc1csc(NC(=O)c2ccc[nH]c2=O)n1 (configuration not stated)	> 11.8	> 11.8	> 11.8	> 11.8	100	> 11.8	50	20
CCn1ccnc1N1CCN(CC(=O)NC2CCCCC2)CC1	0.381 (≈ 1.19 µM)	> 11.8	> 11.8	> 11.8	0	> 11.8	0	0
CCSc1ccccc1C(=O)Nc1nnc(Cc2cccs2)o1	0.336 (≈ 0.973 µM)	9.48 (≈ 27.5 µM)	> 10.4	3.48 (≈ 10.1 µM)	33.3	3.35 (≈ 9.71 µM)	0	0
O=C(CSC1=Nc2cccnc2Nc2ccccc21)Nc1ccc(OC(F)(F)F)cc1	> 13.3	> 13.3	13.3 (≈ 30 µM)	> 13.3	0	> 13.3	100	0
O=C(c1ccc(F)cc1F)N1CCN(c2ccc(-c3cccnc3)nn2)CC1	0.37 (≈ 0.97 µM)	> 11.4	> 11.4	> 11.4	0	> 11.4	0	33.33
Cc1ccccc1OCC(=O)NCCS(=O)(=O)N1CCN(Cc2ccccc2)CC1	> 14	> 14	> 14	> 14	83.3	> 14	100	20
COc1ccc(C)c2sc(N(CCCn3ccnc3)C(=O)Cc3ccccc3)nc12	> 13.7	4.07 (≈ 9.68 µM)	0.615 (≈ 1.46 µM)	0.644 (≈ 1.53 µM)	0	3.3 (≈ 7.85 µM)	100	0
